Only some compounds are listed: those with a hit (about 1% of all), similar ones and a draw of the others.
FXN GAA850 act: frataxin GAA850 promoter activation. HEK293 lucGAA850 FXN promoter luciferase reporter, 24 h; percent of 10 µM SAHA response. activation, % at 6 µM. 360,000 compounds, 0.56% hits. AID 540364;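 active = activation above the average of all compounds screened plus 3 SD, cutoff fixed separately per campaign, cut at about 7.5% in these data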;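 note: 0% = DMSO wells and 100% = 10 µM SAHA wells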
CaV13 ICDI inh: Disruptors of the CACNA1D IQ motif to Ca2+-dependent inactivation inhibitor domain association, primary screening, Förster resonance energy transfer in intact living …. HEK cells, CFP/YFP FRET ICDI-IQ, plate reader, 10 min; percent FRET-ratio fall versus neutral wells. inhibition, % at 12.3 µM. 340,000 compounds, 0.098% hits. AID 743397;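 active = mean replicate inhibition of at least 30% and at least 1% of replicates passing that level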;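 note: 0% = median of the neutral control wells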
XiGFP reactiv: X-chromosome reactivation activator; XiGFP mouse fibroblasts, % GFP-positive cells imaging, 3 d; cells co-treated with 5-aza-dC sensitizer; scaled so ellipticine positive control = 100%; activation, % at 7.58 µM; 360,000 compounds, 0.055% hits; AID 743238;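 active = mean normalized replicate activation at least 10% and every replicate at or above 10%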;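 note: 0% = median of on-plate neutral control wells and 100% = ellipticine 6 µM median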
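Material: XiGFP fibroblasts, SV40-immortalized; Buffer or medium: DMEM containing 5-aza-dC; Compound dosing: single point; Times: 3 days compound exposure.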
GSIS activator: GLuc luminescence reporter in INS-1E cells, primary screen for activators of glucose-dependent secretion of insulin; INS-1E GLuc reporter insulin secretion, 2-3 h; activation, % at 16.6 µM; 370,000 compounds, 0.61% hits; AID 743287;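 active = lowest replicate activation of at least 40%, so every replicate reaches that level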;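 note: 0% = median of neutral control wells and 100% = median of IBMX positive control wells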
GAA30 FXN cntr: GAA30 FXN promoter activation counter-screen | activation, % at 6 µM | shares compounds with FXN GAA850 act | HEK293 lucGAA30 FXN promoter luciferase, 24 h; DMSO = 0%, 5 µM ipriflavone = 100% | 1,900 compounds, 66% hits;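 active = mean activation above the mean of solvent-only control wells plus 3 SD, cut at about 22% in these data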;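 note: counterscreen of GAA850 promoter hits where activity marks nonselective or luminescence artifacts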
GAA850 confirm: confirmation of GAA850 frataxin (FXN) promoter activators | shares compounds with FXN GAA850 act | HEK293 lucGAA850 FXN promoter luciferase reporter, 24 h; 100% = activation by SAHA | activation, % at 6 µM | 1,900 compounds, 86% hits | AID 588351;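 active = mean activation above a set limit taken from the primary screen, cut at about 8% in these data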;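 note: 0% = DMSO wells and 100% = 10 µM SAHA wells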
An asterisk follows results filed as active; x = no result given; ! = not active in a repeat.

SMILES	FXN GAA850 act	CaV13 ICDI inh	XiGFP reactiv	GSIS activator	GAA30 FXN cntr	GAA850 confirm
CCOC(=O)CS(=O)(=O)c1nc(-c2ccccc2)cc(C(F)(F)F)n1	11.0*	-3.6	x	x	-54.3	-23.4
Cc1cccc(CCNC(=O)c2cccc(NC3=NC4CS(=O)(=O)CC4S3)c2)c1 (configuration not stated)	16.4*	-4.9	-0.2	-11.9	12.4	6.7
CCCNC(=O)[C@@H]1[C@@H](CO)[C@@H]2Cn3c(ccc(-c4ccncc4)c3=O)[C@H]1N2Cc1ccccc1F	x	x	0.0	4.2	x	x
O=C(NCCN1CCOCC1)c1cc(-c2ccccc2Cl)on1	1.1	-4.9	0.0	-8.1	x	x
COc1cc(CNCCO)cc(Br)c1OCc1ccccc1Cl	-1.5	-3.3	x	x	x	x
CCCc1cc(C(=O)Nc2cccc(C(C)=O)c2)no1	24.7*	-2.9	-0.3	x	76.4*	23.3*
COc1cc2sc3cc(NCCCN4CCOCC4)ccc3c(=O)c2cc1OC	9.8*	-5.5	-0.3	12.5	114.2*	37.0*
CN(C(=S)NC1CCCCC1)C1(c2ccccc2Cl)CCCCC1=O (configuration not stated)	8.8*	-5.4	0.0	-19.2	12.9	9.2*
C=CCSc1nnc(-c2cc3c(s2)-c2ccccc2CC3)o1	8.7*	-2.0	x	x	75.9*	28.2*
CCn1c(=O)[nH]c(=O)c2c(N)c(C(=O)c3cc(F)ccc3F)sc21	8.7*	-3.0	-0.2	55.5*	23.1*	17.6*
COc1ccc(-c2cn3cccc(C)c3n2)cc1Br	8.4*	-3.0	-0.2	2.7	119.6*	37.5*
COc1ccccc1NC(=O)N1C[C@@H]2[C@H](c3ccccc31)[C@@H](CO)N2C(=O)c1ccccc1	x	x	0.0	9.1	x	x
COC(=O)C[C@H]1CC[C@H]2[C@@H](COc3ccc(NC(=O)CN(C)C)cc3C(=O)N2C)O1	x	x	0.1	2.4	x	x
O=C(Nc1cnn(C23CC4CC(CC(C4)C2)C3)c1)c1cnn2cccnc12	10.2*	-6.7	x	19.2	107.2*	42.2*
Cc1ccccc1/C=N/Nc1ccnc2cc(Cl)ccc12	-3.0	-9.1	0.2	x	x	x
COc1ccc(/C(C)=N/Nc2ccc(C(=O)O)cc2)cc1OC	8.5*	-8.2	x	62.7*	93.3*	32.1*
O=[N+]([O-])c1c(Nc2ccccc2O)cc(Cl)c2nonc12	10.8*	-4.0	1.3	-1.4	-78.6	-7.9
O=[N+]([O-])c1ccccc1Nc1nc(-c2cccnc2)cs1	9.1*	-4.7	0.0	-11.9	87.3*	26.3*
C[C@H]1CN([C@@H](C)CO)C(=O)c2cccc(NC(=O)c3ccncc3)c2O[C@@H]1CN(C)C(=O)Nc1ccc(F)cc1	x	x	0.1	5.4	x	x
NC(=O)c1c(NC(=O)c2ccccc2)sc2c1CCc1ccccc1-2	7.7*	-4.8	x	x	94.5*	35.4*
C[C@@H]1CN([C@H](C)CO)C(=O)Cc2cc(NC(=O)Nc3ccc(C(F)(F)F)cc3)ccc2O[C@H]1CN(C)S(C)(=O)=O	x	x	-0.2	13.2	x	x
O=C(NCc1cccs1)c1cc(-c2ccc(O)cc2)on1	8.9*	-2.5	-0.1	4.1	103.0*	32.1*
C[C@@H](NC(=O)C[C@H]1C[C@@H]2c3cc(NC(=O)C4CCC4)ccc3O[C@@H]2[C@H](CO)O1)c1ccccc1	x	x	-0.1	2.2	x	x
Cc1ccnc(SCc2nc3ccccc3s2)n1	8.3*	-11.4	x	12.3	104.3*	31.3*
COc1ccccc1NC(=O)N[C@H]1CC[C@H](CC(=O)NCc2ccc(Cl)c(Cl)c2)O[C@H]1CO	x	x	0.3	-16.1	x	x
CC[C@]12c3[nH]c4ccc(Cl)cc4c3CCN1C(=O)[C@@H](CC(=O)NCC13CC4CC(CC(C4)C1)C3)C[C@@H]2C(=O)N1CCN(C(=O)C2CC2)CC1	6.3	-9.3	0.0	-20.6	x	x
COc1ccc(CC(C)NCC(O)c2ccc(O)c(NC=O)c2)cc1 (configuration not stated)	8.0*!	-5.3	-0.1	-14.2	16.1	26.6*
COc1cccc(/C=C2\SC(=S)N(CCC(=O)NNC(=O)c3ccccc3OC)C2=O)c1	0.1	-2.1	0.0	8.0	x	x
CCOC(=O)CS(=O)(=O)c1nc(-c2ccc(F)cc2)cc(C(F)(F)F)n1	21.4*	x	x	x	-77.3	-24.4
